Results on one compound are retold here after ChEMBL document CHEMBL3046055, “Synthesis and herbicidal activity of novel N-(2,2,2)-trifluoroethylpyrazole derivatives” (J Agric Food Chem, 2010).

Data set [1] relates to Echinochloa crus-galli. The data set is described as follows: Herbicidal activity against Echinochloa crus-galli (barnyard grass) assessed as inhibition of fresh weed plant weights at 300 g ai/ha using pre-emergence treatment protocol under greenhouse conditions relative to untreated control. Type of data set: functional. Summed up: (§1)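 Pre-emergence test in plastic pots kept in a greenhouse at 22-25 °C. Fresh weight of aerial plant parts was measured 20 days later, and percent inhibition calculated relative to water-sprayed controls. Metolachlor served as the positive control. Three replicates were run per concentration.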

The subject of data set [2] is Portulaca oleracea. As to the kind of experiment: Herbicidal activity against Portulaca oleracea assessed as inhibition of shoot growth at […] measured 7 days post treatment. The format is functional. The note with it: 168 h, read-out: GI. Summed up: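 Petri-dish agar assay. A 10 g/L stock of compound in acetone was mixed into molten agar; the untreated control was agar without compound. Seeds were placed on the agar surface and the cups were covered with glass lids. Incubation was 25 ± 1 °C, 50-55% RH, 12 h light/12 h dark, for 7 days. Root and shoot lengths were measured and growth inhibition calculated against the control, in three replicates.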

In data set [3] the test system is Digitaria sanguinalis. As to the kind of experiment: Herbicidal activity against Digitaria sanguinalis (hairy crabgrass) assessed as inhibition of fresh weed plant weights at 600 g ai/ha using pre-emergence treatment protocol under field trials conditions measured 30 days post soil treatment relative to untreated control. The format is functional. The note with it: 720 h. The procedure, abridged:
(§2)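 Field pre-emergence trial. Treatments were applied to the soil surface within 24 h after maize planting, at 300, 400, 600 and 800 g a.i. ha^-1. Fresh weight of aerial plant parts was measured 30 days later, and percent inhibition calculated relative to the water-sprayed control.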

Data set [4] relates to Zea mays. As to the kind of experiment: Toxicity against Zea mays var. SHEN DAN 17 (maize) assessed induction of crop injury at 600 g ai/ha using pre-emergence treatment protocol under field trials conditions measured 30 days post soil treatment. The format is organism-based. The note with it: in vivo, other, 720 h. Summed up: (§3)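 Pre-emergence application to soil surface within 24 h after maize planting, at 300, 400, 600 or 800 g a.i. ha^-1. Fresh weight of aerial plant parts measured 30 days later; percentage inhibition calculated relative to water-sprayed control.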

Data set [5] deals with Digitaria sanguinalis. As to the kind of experiment: Herbicidal activity against Digitaria sanguinalis (hairy crabgrass) assessed as inhibition of fresh weed plant weights at 600 g ai/ha using pre-emergence treatment protocol under greenhouse conditions relative to untreated control. The format is functional. The procedure, abridged:
as §1

For data set [6], the system named is Echinochloa crus-galli. As to the kind of experiment: Herbicidal activity against Echinochloa crus-galli (barnyard grass) assessed as inhibition of shoot growth at […] measured 7 days post treatment. Type of data set: functional. Also on record: dose or concentration left out as unconfirmed. The note with it: 168 h, read-out: GI.
Data set [7] has as its system Brassica rapa subsp. oleifera. The data set is described as follows: Toxicity against Brassica rapa subsp. oleifera var. JING GUAN 1 assessed as inhibition of fresh weed plant weights at 300 g ai/ha using pre-emergence treatment protocol under greenhouse conditions relative to untreated control. The format is organism-based. The conditions noted are these: in vivo, other. Summed up: as §1

The test system of data set [8] is Echinochloa crus-galli. The data set is described as follows: Herbicidal activity against Echinochloa crus-galli (barnyard grass) assessed as inhibition of root growth at […] measured 7 days post treatment. The note with it: 168 h, read-out: GI. The format is functional. Also on record: dose or concentration left out as unconfirmed.
The subject of data set [9] is Portulaca oleracea. The data set is described as follows: Herbicidal activity against Portulaca oleracea assessed as inhibition of fresh weed plant weights at 800 g ai/ha using pre-emergence treatment protocol under field trials conditions measured 30 days post soil treatment relative to untreated control. The format is functional. The note with it: 720 h. Summed up:
as §2

Data set [10] concerns Brassica rapa subsp. oleifera. The data set is described as follows: Toxicity against Brassica rapa subsp. oleifera var. JING GUAN 1 assessed as inhibition of fresh weed plant weights at 150 g ai/ha using pre-emergence treatment protocol under greenhouse conditions relative to untreated control. The conditions noted are these: in vivo, other. Type of data set: organism-based. Summed up:
as §1

In data set [11] the test system is Digitaria sanguinalis. The data set is described as follows: Herbicidal activity against Digitaria sanguinalis (hairy crabgrass) assessed as inhibition of fresh weed plant weights at 800 g ai/ha using pre-emergence treatment protocol under field trials conditions measured 30 days post soil treatment relative to untreated control. Type of data set: functional. The note with it: 720 h. The procedure, abridged: as §2

For data set [12], the system named is Zea mays. As to the kind of experiment: Toxicity against Zea mays var. SHEN DAN 17 (maize) assessed induction of crop injury at 400 g ai/ha using pre-emergence treatment protocol under field trials conditions measured 30 days post soil treatment. The format is organism-based. The conditions noted are these: in vivo, other, 720 h. Summed up:
as §3

For data set [13], the system named is Brassica rapa subsp. oleifera. The data set is described as follows: Toxicity against Brassica rapa subsp. oleifera var. JING GUAN 1 assessed as inhibition of fresh weed plant weights at 600 g ai/ha using pre-emergence treatment protocol under greenhouse conditions relative to untreated control. Type of data set: organism-based. The conditions noted are these: in vivo, other. Summed up:
as §1

Data set [14] has as its system Digitaria sanguinalis. The data set is described as follows: Herbicidal activity against Digitaria sanguinalis (hairy crabgrass) assessed as inhibition of fresh weed plant weights at 300 g ai/ha using pre-emergence treatment protocol under field trials conditions measured 30 days post soil treatment relative to untreated control. Type of data set: functional. The note with it: 720 h. Summed up:
as §2

On to `Cc1nn(CC(F)(F)F)c(CS(=O)(=O)C2=NOC(C)(C)C2)c1Cl`, for which the inhibition at 300 g/ha with Echinochloa crus-galli [1] was 100%; in the data set on Digitaria sanguinalis [14], 95%. Also, the inhibition of growth at 100000 µg/mL in the data set on Portulaca oleracea [2] stood at 54%. Further, the inhibition at 600 g/ha with Digitaria sanguinalis [3] and in the data set on Digitaria sanguinalis [5] was 100% each time. Besides, the Activity with Zea mays [4] and with Zea mays [12] was 0% in each case. Further, the inhibition of growth stood at 84% in the data set with Echinochloa crus-galli [6] and 62% in the data set on Echinochloa crus-galli [8]. Further, the “inhibition (INH)” value was 12% in [7], 7% in data set [10] and 11% in [13]. Also, the inhibition at 800 g/ha in the data set with Portulaca oleracea [9] and in the data set on Digitaria sanguinalis [11] was 100% throughout.

For orientation: inhibition means how much of the control response was suppressed.
